# Compound activity from PubChem BioAssay.
# In the library only some 3.2% were active in any assay of this set; here they are far more common.
# PRMT1 FP inh – blocks human protein arginine methyltransferase 1. Q99873. recombinant PRMT1, activity-based probe fluorescence polarization. inhibition, % at 2.79 µM. 370,000 tested, 1.3% active. AID 652257;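 active = inhibition above about 21% made by adding two undisclosed values, limit read from the data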
# HTRA1 inh – HTRA1 (human) protease inhibition; Q92743; recombinant HTRA1, FP-rhodamine activity-based probe, fluorescence polarization; inhibition, % at 5.96 µM; 340,000 tested, 0.5% active; AID 504803; in the data active = inhibition above about 36%;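 also: 0% = enzyme with DMSO and 100% = wells lacking enzyme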
# DAGLB inh – diacylglycerol lipase beta (human) inhibition | 340,000 tested, 0.059% active | Q8NCG7 | AID 504411 | inhibition, % at 5.17 µM | HEK293T DAGLB membrane lysate, EnzChek fluorogenic substrate; in the data active = inhibition above about 34%;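 also: 0% = enzyme with vehicle and 100% = wells lacking enzyme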
# LEDGF integ inh – blocks HIV-1 LEDGF/p75-dependent DNA integration | 370,000 tested, 0.64% active | TR-FRET IN-LEDGF/p75 DNA integration, Eu/Cy5 | inhibition, % at 3.7 µM | AID 743269;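 active = inhibition above the screen-wide mean plus 3 SD, cut at about 13% in these data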;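 also: signal is the Cy5 over europium emission ratio at 671 and 618 nm; 0% = plate median of compound wells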
# rCAG RNA binder – molecules binding r(CAG) RNA repeats; r(CAG) RNA repeat, TO-PRO-1 dye displacement fluorescence; inhibition, % at 3 µM; 370,000 tested, 1.3% active;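 active = inhibition above the plate cutoff, the mean of all test compounds on that plate plus 3 SD, cut at about 35% in these data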;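 also: 0% = DMSO alone and 100% = 100 µM mitoxantrone as full dye displacement; higher means more dye released from RNA so lower well fluorescence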
# mABHD4 FP – inhibits mouse alpha/beta hydrolase domain 4. Q8VD66. purified mABHD4, FP-Rh probe fluorescence polarization. inhibition, % at 8.92 µM. 370,000 tested, 0.54% active;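 active = inhibition exceeding the mean over every tested compound plus 3 SD, cut at about 30% in these data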;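 also: 0% = plate median of compound wells and 100% = S159A mutant with DMSO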
# Target sequence (Q8VD66 whole entry, looked up, the tested form may be a part): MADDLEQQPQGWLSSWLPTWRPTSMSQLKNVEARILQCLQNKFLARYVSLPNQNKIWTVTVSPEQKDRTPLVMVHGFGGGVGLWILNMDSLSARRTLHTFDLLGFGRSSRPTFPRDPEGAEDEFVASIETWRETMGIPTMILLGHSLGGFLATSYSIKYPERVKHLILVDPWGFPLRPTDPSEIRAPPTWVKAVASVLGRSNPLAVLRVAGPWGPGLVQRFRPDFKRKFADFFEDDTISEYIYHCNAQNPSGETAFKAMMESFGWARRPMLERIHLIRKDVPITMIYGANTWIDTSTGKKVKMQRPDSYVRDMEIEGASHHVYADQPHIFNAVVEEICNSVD
#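 assay system = mABHD4 protein | compound dosing = single nominal dose of 8.92 µM, 0.89% DMSO final | read-out basis = percent inhibition of probe binding, normalized to plate controls | schedule = Enzyme–compound pre-incubation 45 min, then probe 60 min, both 25 °C | detection = fluorescence polarization, excitation 525 nm, emission 598 nm, BODIPY TMR filters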
# rCAG binder conf – r(CAG) RNA repeat binding, confirmation. shares compounds with rCAG RNA binder. TO-PRO-1 dye displacement fluorescence. inhibition, % at 3 µM. 4,300 tested, 70% active;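 active = inhibition above a per-plate cutoff, the mean inhibition of sample wells plus 3 SD, cut at about 35% in these data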;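 also: loss of TO-PRO-1 fluorescence as compound displaces dye from 1x1 AA loop RNA; 0% = DMSO only wells and 100% = 100 µM mitoxantrone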
# DNA CAG counter – disrupts DNA CAG TO-PRO-1 complex, flagging rCAG hits; 4,300 tested, 94% active; AID 652068; d(CAG) DNA oligo TO-PRO-1 dye displacement, fluorescence; shares compounds with rCAG RNA binder; inhibition, % at 3 µM;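 active = inhibition above its plate's cutoff, the mean test-well inhibition plus 3 SD, cut at about 4.8% in these data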;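 also: 0% = DNA dye mix with DMSO and 100% = 100 µM mitoxantrone; hits displace the dye from DNA and so lower well fluorescence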
# PRMT1 inh conf – confirmation of human PRMT1 inhibitors; shares compounds with PRMT1 FP inh; recombinant His-PRMT1, activity-based probe fluorescence polarization; inhibition, % at 2.79 µM; 3,300 tested, 42% active;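 active = mean inhibition across replicates above the hit cutoff derived for the earlier primary screen, cut at about 22% in these data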
# mABHD4 conf – confirmation of mouse ABHD4 inhibitors | shares compounds with mABHD4 FP | purified mABHD4, FP-Rh probe fluorescence polarization | inhibition, % at 8.92 µM | 1,800 tested, 55% active;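 active = mean inhibition across replicates above the hit cutoff set in the primary screen, cut at about 30% in these data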;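 also: 0% = wild-type ABHD4 with DMSO and 100% = catalytically dead S159A mutant with DMSO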
# IN multimer act – counter-screen for LEDGF/p75 integration inhibitors: HIV-1 integrase multimerization activators; activation, % at 7.7 µM; TR-FRET HIV-1 integrase multimerization, biochemical; 2,000 tested, 17% active; shares compounds with LEDGF integ inh; in the data active = activation above about 8.9%
# TR-FRET interf – TR-FRET optical interference, LEDGF/p75 integration counter-screen; shares compounds with LEDGF integ inh; TR-FRET optical interference counterscreen, HIV-1 IN multimerization; inhibition, % at 7.7 µM; 2,000 tested, under 10 active; AID 1053135;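 active = inhibition above the mean over all tested compounds plus 3 SD, which no compound reached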;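 also: 0% = integrase with antibodies and DMSO and 100% = antibodies without integrase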
# IN-LEDGF confirm – LEDGF/p75-dependent HIV-1 integration inhibition, confirmation. shares compounds with LEDGF integ inh. 2,000 tested, 36% active. AID 1053136. inhibition, % at 3.7 µM. TR-FRET LEDGF/p75-dependent HIV-1 integration, biochemical; in the data active = inhibition above about 14%
# Active calls of the source: *; · = not tested or not shown.
SMILES,PRMT1 FP inh,HTRA1 inh,DAGLB inh,LEDGF integ inh,rCAG RNA binder,mABHD4 FP,rCAG binder conf,DNA CAG counter,PRMT1 inh conf,IN multimer act,TR-FRET interf,IN-LEDGF confirm,others
Cc1[nH]n(-c2ccccc2)c(=O)c1C(c1cccc([N+](=O)[O-])c1)c1c(C)[nH]n(-c2ccccc2)c1=O,3,11,2,27*,68*,6,50*,20*,·,2,-10,3,
CC1=NN(c2cccc(C(=O)O)c2)C(=O)/C1=C\C=C\c1ccco1,27*,16,1,78*,56*,40*,64*,26*,·,46*,-232,72*,mABHD4 conf=57*
Cc1ccc(-c2c(C(=O)c3ccc(Br)cc3)[nH]c(N)c2C(=O)NCc2ccc(Cl)cc2)cc1,-1,·,·,1,8,-3,·,·,·,·,·,·,
Cc1ccc(C2Nc3ccc4ccccc4c3C3=C2C(=O)CC(C)(C)C3)o1 (configuration not stated),·,-9,-4,·,·,·,·,·,·,·,·,·,
O=C1CC(c2ccc(O)c(O)c2)Oc2c1ccc(O)c2O (configuration not stated),37*,34,-4,93*,48*,28,49*,21*,·,57*,-289,91*,
NS(=O)(=O)c1ccc(CCNC(=O)CCC(=O)c2cccs2)cc1,4,-6,1,-6,14,-3,·,·,·,·,·,·,
N#CC(C(=O)O)=C1CCCC1,0,-1,-3,-1,5,2,·,·,·,·,·,·,
CCc1ccccc1NC(=S)N(CCN(C)C)C(C)c1ccco1 (configuration not stated),-2,3,-1,3,-2,-3,·,·,·,·,·,·,
Cc1ccc(S(=O)(=O)/N=C2/NC(=O)/C(=C/c3ccc(Br)o3)S2)cc1,56*,-45,11,38*,93*,-20,83*,54*,16,1,-5,11,
COc1ccc(-c2csc(NC(=O)c3ccccc3F)c2C(=O)O)cc1,6,-1,3,15*,48*,-9,32,6.1*,·,3,-11,10,
O=C(/C=C/c1ccco1)Nc1cccc(C(=O)Nc2ccccc2C(=O)O)c1,26*,-77,11,19*,67*,-61,82*,49*,46*,3,-17,13,
O=C1CSC(=S)N1N=Cc1cccc(OCc2ccccc2)c1,12,-16,-8,-3,26,1,·,·,·,·,·,·,
O=C1/C(=C/C=C/c2ccco2)SC(=S)N1c1ccc(O)cc1,25*,23,6,76*,74*,37*,77*,46*,·,19*,-67,73*,mABHD4 conf=-42
Cc1cccc(C)c1NC(=O)C1CCCN(CCCc2ccccc2)C1 (configuration not stated),1,5,-1,-3,-11,-3,·,·,·,·,·,·,
O=C(NCc1ccncc1)c1cc(C(=O)C2CCCCC2)c[nH]1,-3,3,-1,2,3,-6,·,·,·,·,·,·,
